Values after ≈ are worked out from the molar mass of the structure shown.
What was measured:
[1] = target: T1, Amine oxidase [flavin-containing] A (Homo sapiens, UniProt P21397); experiment: Inhibition of human recombinant MAO-A expressed in yeast after 1 hr by luciferin-based luminescence assay
T1 sequence (P21397 whole entry): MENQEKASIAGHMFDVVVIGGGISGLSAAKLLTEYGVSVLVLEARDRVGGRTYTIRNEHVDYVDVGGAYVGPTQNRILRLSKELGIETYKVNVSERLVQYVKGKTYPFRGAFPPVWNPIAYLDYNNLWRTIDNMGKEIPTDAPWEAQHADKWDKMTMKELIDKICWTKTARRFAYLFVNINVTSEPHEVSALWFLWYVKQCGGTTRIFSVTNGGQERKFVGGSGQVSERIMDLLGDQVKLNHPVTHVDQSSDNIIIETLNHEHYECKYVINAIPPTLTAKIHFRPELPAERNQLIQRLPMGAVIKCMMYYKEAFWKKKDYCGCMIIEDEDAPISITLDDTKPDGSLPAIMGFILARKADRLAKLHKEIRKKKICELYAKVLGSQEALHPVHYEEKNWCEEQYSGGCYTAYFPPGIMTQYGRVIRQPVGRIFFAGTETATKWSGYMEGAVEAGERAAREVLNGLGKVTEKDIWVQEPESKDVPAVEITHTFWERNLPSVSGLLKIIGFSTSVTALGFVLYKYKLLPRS

[2] = Myelosuppression activity against human CD34-positive blood stem/progenitor cells assessed as growth inhibition after 9 to 10 days by CellTiter-Glo luminescent assay
Staphylococcus aureus [3] = experiment: Antibacterial activity against methicillin-resistant Staphylococcus aureus; type: functional
Staphylococcus aureus [4] = experiment: Antibacterial activity against methicillin-resistant Staphylococcus aureus SAU1009; type: functional
Outline: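 MIC against MRSA strain SAU1009.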

Enterococcus faecium [5] = experiment: Bacteriostatic activity against vancomycin-resistant Enterococcus faecium; type: functional
Enterococcus faecalis = experiment: Bacteriostatic activity against vancomycin-sensitive Enterococcus faecalis; type: functional
Enterococcus = experiment: Bacteriostatic activity against vancomycin-sensitive Enterococcus; type: functional
Enterococcus faecium [6] = experiment: Bacteriostatic activity against vancomycin-sensitive Enterococcus faecium; type: functional

## Cn1nnc(-c2ccc(-c3ccc(N4C[C@H](COP(=O)(O)O)OC4=O)cc3F)cn2)n1 [TEDIZOLID PHOSPHATE]
[1]
  IC50: 4 µM
[2]
  IC50: 0.2 µg/mL
Staphylococcus aureus [3]
  MIC90: 0.5 µg/mL

## Cn1nnc(-c2ccc(-c3ccc(N4C[C@H](CO)OC4=O)cc3F)cn2)n1 [TEDIZOLID]
Staphylococcus aureus [4]
  MIC: 0.25 µg/mL (≈ 0.675 µM)

## CN[C@H](CC(C)C)C(=O)N[C@H]1C(=O)N[C@@H](CC(N)=O)C(=O)N[C@H]2C(=O)N[C@H]3C(=O)N[C@H](C(=O)N[C@H](C(=O)O)c4cc(O)cc(O)c4-c4cc3ccc4O)[C@H](O)c3ccc(c(Cl)c3)Oc3cc2cc(c3O[C@@H]2O[C@H](CO)[C@@H](O)[C@H](O)[C@H]2O[C@H]2C[C@](C)(N)[C@H](O)[C@H](C)O2)Oc2ccc(cc2Cl)[C@H]1O [VANCOMYCIN]
Enterococcus faecium [5]
  MIC50: > 128 µg/mL
  MIC90: > 128 µg/mL
Enterococcus faecalis
  MIC50: 0.5 µg/mL (≈ 0.345 µM)
  MIC90: 1 µg/mL (≈ 0.69 µM)
Enterococcus
  MIC50: 0.5 µg/mL (≈ 0.345 µM)
  MIC90: 2 µg/mL (≈ 1.38 µM)
Enterococcus faecium [6]
  MIC50: 0.5 µg/mL (≈ 0.345 µM)
  MIC90: 0.5 µg/mL (≈ 0.345 µM)

— ChEMBL document CHEMBL3286113, “New potent antibacterial oxazolidinone (MRX-I) with an improved class safety profile” (J Med Chem, 2014)
